From ChEMBL document CHEMBL3124896, “Optimization of the lactam side chain of 7-azaindenoisoquinoline topoisomerase I inhibitors and mechanism of action studies in cancer cells” (2014)
Each block holds one molecule with its values, some of them ahead of it. Activity calls are given as the source filed them. The rule behind the calls is not given here.

Experiments:
[1] = tested on: DU-145; test: Cytotoxicity against human DU145 cells by SRB assay; assay type: functional
[2] = tested on: UACC-62; test: Cytotoxicity against human UACC62 cells by SRB assay; assay type: functional
[3] = tested on: OVCAR-3; test: Cytotoxicity against human OVCAR3 cells by SRB assay; assay type: functional
[4] = tested on: SN12C; test: Cytotoxicity against human SN12C cells by SRB assay; assay type: functional
[5] = tested on: HOP-62; test: Cytotoxicity against human HOP62 cells by SRB assay; assay type: functional
[6] = tested on: HCT-116; test: Cytotoxicity against human HCT116 cells by SRB assay; assay type: functional
[7] = target: T1, DNA topoisomerase 1 (Homo sapiens) (UniProt P11387); test: Inhibition of human recombinant topoisomerase 1 using radiolabeled DNA as substrate at 0.1 to 100 uM after 20 mins by SDS-PAGE
T1 sequence (whole entry): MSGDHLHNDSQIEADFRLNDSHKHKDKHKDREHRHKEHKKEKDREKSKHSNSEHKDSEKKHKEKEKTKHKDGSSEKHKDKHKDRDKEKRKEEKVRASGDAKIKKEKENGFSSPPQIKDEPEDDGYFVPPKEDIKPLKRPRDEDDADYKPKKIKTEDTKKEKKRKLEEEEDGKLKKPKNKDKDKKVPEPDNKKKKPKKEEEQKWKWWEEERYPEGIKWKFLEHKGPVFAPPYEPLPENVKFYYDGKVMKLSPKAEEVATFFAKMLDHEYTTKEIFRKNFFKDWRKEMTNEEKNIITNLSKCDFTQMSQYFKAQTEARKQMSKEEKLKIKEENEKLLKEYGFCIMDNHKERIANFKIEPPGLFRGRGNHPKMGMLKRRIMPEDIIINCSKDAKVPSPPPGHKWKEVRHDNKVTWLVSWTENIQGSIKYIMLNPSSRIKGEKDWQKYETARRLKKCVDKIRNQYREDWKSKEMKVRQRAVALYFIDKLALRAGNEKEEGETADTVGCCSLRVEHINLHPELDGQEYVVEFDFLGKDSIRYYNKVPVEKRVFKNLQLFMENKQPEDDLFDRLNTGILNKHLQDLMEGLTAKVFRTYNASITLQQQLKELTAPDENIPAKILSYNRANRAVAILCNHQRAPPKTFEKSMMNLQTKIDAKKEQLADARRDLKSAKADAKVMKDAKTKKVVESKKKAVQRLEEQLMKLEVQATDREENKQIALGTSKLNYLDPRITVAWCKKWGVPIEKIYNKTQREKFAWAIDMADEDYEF
Summary of the method: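 Baculovirus-purified human recombinant Top1 with ~2 nM of a 117 bp oligonucleotide, 3′-end-labeled with [α-32P]dGTP by Klenow fill-in. Drugs at 0.1, 1, 10, 100 μM; 25 °C, 20 min. Stopped with 0.5% SDS, run on 20% denaturing PAGE, phosphorimaged. Cleavage bands scored visually against camptothecin standard.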

[8] = tested on: MCF7; test: Cytotoxicity against human MCF7 cells by SRB assay; assay type: functional
[9] = tested on: SF-539; test: Cytotoxicity against human SF539 cells by SRB assay; assay type: functional
[10] = Cytotoxicity against vinblastine-resistant human KBV1 cells after 72 hrs by MTT assay; assay type: functional; details: KB-V1, 72 h
Summary of the method: (§1)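 Cells were seeded 24 h before dosing and exposed continuously for 72 h. Growth was read by colorimetric MTS assay and expressed relative to vehicle-treated controls set at 100. GI50 is the level giving 50% growth inhibition, from at least two independent determinations. HCT116 and siTop1 cells were kept in RPMI 1640/10% FBS with 100 μg/mL hygromycin; RC0.1 in RPMI 1640/10% FBS.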

[11] = Cytotoxicity against human KB 3.1 cells after 72 hrs by MTT assay; assay type: functional; details: KB 3-1, 72 h; summary of the method: as §1
[12] = target: T1, DNA topoisomerase 1 (Homo sapiens); test: Inhibition of human recombinant topoisomerase 1 using radiolabeled DNA as substrate after 20 mins by SDS-PAGE
Summary of the method: (§2)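 A 117 bp oligonucleotide was 3′-end-labelled with [α-32P]dGTP by Klenow fill-in. Reactions were stopped with 0.5% SDS and run on 20% denaturing polyacrylamide gels. Cleavage bands were scored visually on a semiquantitative scale.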

[13] = tested on: HCT-116; test: Induction of DNA damage in human HCT116 cells assessed as induction of histone gamma-H2AX level at 1 uM after 1 hr by flow cytometry
[14] = tested on: HCT-116; test: Cytotoxicity against human HCT116 cells after 72 hrs by MTT assay; assay type: functional; details: HCT-116, 72 h; summary of the method: as §1
[15] = Cytotoxicity against human RC0.1 cells after 72 hrs by MTT assay; assay type: functional; summary of the method: as §1
[16] = tested on: HCT-116; test: Cytotoxicity against human HCT116 cells transfected with Top1-siRNA after 72 hrs by MTT assay; assay type: functional; details: HCT-116, 72 h; summary of the method: as §1
[17] = tested on: DU-145; test: Cytotoxicity against human DU145 cells after 72 hrs by MTT assay; assay type: functional; details: DU-145, 72 h; summary of the method: as §1
[18] = target: T1, DNA topoisomerase 1 (Homo sapiens); test: Inhibition of human recombinant topoisomerase 1 using radiolabeled DNA as substrate at 100 uM after 20 mins by SDS-PAGE; summary of the method: as §2
[19] = tested on: HCT-116; test: Cell cycle arrest in human HCT116 cells assessed as accumulation at G2 phase at 1 uM incubated for 1 hr followed by compound washout measured after 6 to 48 hrs by propidium iodide staining-based FACS analysis; assay type: functional
Summary of the method: (§3)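 HCT116 cells exposed to 1 μM drug for 1 h, then kept in drug-free medium for the stated times. Fixed cells were stained with propidium iodide and analysed by flow cytometry for DNA content histograms. Phase distributions were computed from the histograms.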

[20] = tested on: HCT-116; test: Cell cycle arrest in human HCT116 cells at 1 uM incubated for 1 hr followed by compound washout measured up to 1 hr by propidium iodide staining-based FACS analysis; assay type: functional; summary of the method: as §3
[21] = tested on: HCT-116; test: Cell cycle arrest in human HCT116 cells at 1 uM after 1 hr by propidium iodide staining-based FACS analysis; assay type: functional; summary of the method: as §3
[22] = Resistance ratio of GI50 for human mitoxantrone-resistant H460 cells to GI50 for human H460 cells; assay type: functional
Summary of the method: (§4)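 Relative resistance = GI50 in the resistant subline divided by GI50 in the parental line. Both GI50s came from 72 h continuous-exposure MTS growth assays, each based on at least two independent determinations.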

[23] = target: T1, DNA topoisomerase 1 (Homo sapiens); test: Inhibition of human recombinant topoisomerase 1 in human HCT116 cells assessed as DNA-protein cross linking at 1 uM after 1 hr; assay type: cell-based; details: HCT-116
Summary of the method: (§5)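 In HCT116 cells, Top1 cleavage complexes were quantified as DNA–protein cross-links by alkaline elution, plotting the fraction of DNA retained on the filter against time. Persistence was read 1 h after drug removal. The negative control was untreated cells given 30 Gy irradiation to create strand breaks.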

[24] = target: T1, DNA topoisomerase 1 (Homo sapiens); test: Inhibition of human recombinant topoisomerase 1 in human HCT116 cells assessed as DNA-protein cross linking at 1 uM incubated for 1 hr followed by compound washout measured after 1 hr; assay type: cell-based; details: HCT-116; summary of the method: as §5
[25] = Resistance ratio of GI50 for vinblastine-resistant human KBV1 cells to GI50 for human KB 3.1 cells; assay type: functional
[26] = Cytotoxicity against human H460 cells after 72 hrs by MTT assay; assay type: functional; details: NCI-H460, 72 h; summary of the method: as §1
[27] = target: T1, DNA topoisomerase 1 (Homo sapiens); test: Inhibition of human recombinant topoisomerase 1 in human HCT116 cells assessed as reversal of topoisomerase 1-DNA cleavage complex stabilization at 1 uM incubated for 1 hr followed by compound washout measured after 24 hrs by DNA immunoblotting analysis; assay type: cell-based; details: HCT-116
Summary of the method: (§6)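 10^6 HCT116 cells were treated with 1 μM for 1 h, and for reversal were held in drug-free medium for the set times. Cells were lysed with DNAzol and genomic DNA was isolated and sonicated. Serial dilutions were slot-blotted onto membranes and Top1–DNA complexes detected with the C21 anti-Top1 monoclonal antibody by immunoblotting (ICE method).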

[28] = tested on: HCT-116; test: Cell cycle arrest in human HCT116 cells assessed as accumulation at S phase at 1 uM incubated for 1 hr followed by compound washout measured after 3 hrs by propidium iodide staining-based FACS analysis; assay type: functional; summary of the method: as §3
[29] = tested on: HCT-116; test: Resistance ratio of GI50 for human HCT116 cells transfected with Top1-siRNA to GI50 for human HCT116 cells; assay type: functional; summary of the method: as §4
[30] = Cytotoxicity against human mitoxantrone-resistant H460 cells after 72 hrs by MTT assay; assay type: functional; details: NCI-H460, 72 h; summary of the method: as §1
[31] = target: T1, DNA topoisomerase 1 (Homo sapiens); test: Inhibition of human recombinant topoisomerase 1 in human HCT116 cells assessed as stabilization of topoisomerase 1-DNA cleavage complex at 1 uM after 1 hr by DNA immunoblotting analysis; assay type: cell-based; details: HCT-116; summary of the method: as §6
[32] = tested on: DU-145; test: Resistance ratio of GI50 for human RC0.1 cells to GI50 for human DU145 cells; assay type: functional; summary of the method: as §4
[33] = target: T1, DNA topoisomerase 1 (Homo sapiens); test: Inhibition of human recombinant topoisomerase 1 in human HCT116 cells assessed as reversal of topoisomerase 1-DNA cleavage complex stabilization at 1 uM incubated for 1 hr followed by compound washout measured up to 6 hrs by DNA immunoblotting analysis; assay type: cell-based; details: HCT-116; summary of the method: as §6

inhibition [12]: Active
SMILES: CN(C)CCCn1c2c(c3ccc([N+](=O)[O-])cc3c1=O)C(=O)c1cccnc1-2
GI50 [1]: 1550 nM
GI50 [2]: 3400 nM
GI50 [3]: 3120 nM
GI50 [4]: 1560 nM
GI50 [5]: 1940 nM
GI50 [6]: 486 nM
GI50 [8]: 474 nM
GI50 [9]: 3140 nM

inhibition [7]: Active
SMILES: COc1cnc2c(c1)C(=O)c1c-2n(CCCN(C)CCO)c(=O)c2cc([N+](=O)[O-])ccc12
GI50 [1]: 36 nM
GI50 [2]: 29 nM
GI50 [3]: 180 nM
GI50 [4]: 39 nM
GI50 [5]: 28 nM
GI50 [6]: 49 nM
GI50 [8]: 13 nM
GI50 [9]: 34 nM

inhibition [18]: Active
SMILES: COc1cc2c3c(n(C)c(=O)c2cc1OC)-c1cc2c(cc1C3=O)OCO2
GI50 [1]: 37000 nM
GI50 [2]: 4200 nM
GI50 [4]: 68000 nM
GI50 [5]: 1300 nM
GI50 [6]: 35000 nM

inhibition [27]: Active
inhibition [31]: Active
inhibition [33]: Active
SMILES: CC[C@@]1(O)C(=O)OCc2c1cc1n(c2=O)Cc2cc3c(CN(C)C)c(O)ccc3nc2-1 [TOPOTECAN]
RatioGI50 [22]: >22.39
GI50 [26]: 44.7 nM
GI50 [30]: > 1000 nM

The remaining lines, values behind:

SMILES: COc1cnc2c(c1)C(=O)c1c-2n(CCCN2CCC(O)CC2)c(=O)c2cc([N+](=O)[O-])ccc12
GI50 [1]: < 10 nM
GI50 [2]: < 10 nM
GI50 [3]: 58 nM
GI50 [4]: < 10 nM
GI50 [5]: < 10 nM
GI50 [6]: 10 nM
inhibition [7]: Active
GI50 [8]: < 10 nM
GI50 [9]: 10 nM

SMILES: COc1cccc2c1C(=O)c1c(O)c3c(c(O)c1C2=O)C[C@@](O)(C(=O)CO)C[C@@H]3O[C@H]1C[C@H](N)[C@H](O)[C@H](C)O1 [DOXORUBICIN]
GI50 [10]: > 1000 nM
GI50 [11]: 676 nM

SMILES: CC[C@@]1(O)C(=O)OCc2c1cc1n(c2=O)Cc2cc3ccccc3nc2-1 [CAMPTOTHECIN]
Activity [13]: 40.9%
GI50 [14]: 17.4 nM
GI50 [15]: > 1000 nM
GI50 [16]: 35.5 nM
GI50 [17]: 18.2 nM
GI50 [8]: 13 nM

SMILES: COc1cnc2c(c1)C(=O)c1c-2n(CCCn2ccnc2)c(=O)c2cc([N+](=O)[O-])ccc12.Cl
Activity [13]: 37.3%
Activity [19]: Active
Activity [20]: Active
GI50 [1]: < 10 nM
Activity [21]: Active
RatioGI50 [22]: 19.05
GI50 [14]: 21.9 nM
inhibition [23]: Active
GI50 [2]: < 10 nM
GI50 [10]: 427 nM
GI50 [15]: > 1000 nM
inhibition [24]: Active
RatioGI50 [25]: 1.02
GI50 [3]: 25 nM
GI50 [11]: 417 nM
GI50 [26]: 21.9 nM
inhibition [27]: Active
Activity [28]: Active
GI50 [16]: 70.8 nM
GI50 [4]: < 10 nM
GI50 [5]: < 10 nM
GI50 [17]: 45.7 nM
RatioGI50 [29]: 3.24
GI50 [6]: < 10 nM
inhibition [7]: Active
GI50 [8]: < 10 nM
GI50 [30]: 417 nM
inhibition [31]: Active
RatioGI50 [32]: >21.88
GI50 [9]: < 10 nM
inhibition [33]: Active
